In ChEMBL document CHEMBL1275419, “The thymidine-dependent small-colony-variant phenotype is associated with hypermutability and antibiotic resistance in clinical Staphylococcus aureus isolates” (Antimicrob Agents Chemother, 2008):
The source made the active and inactive calls. No cut-off for these calls is given here.

Legend:
Type in all cases: functional, organism-based
Staphylococcus aureus [1] = test: Antibacterial activity against normal-colony variant Staphylococcus aureus derived from non cystic fibrosis patient assessed as resistant isolates at 37 degC after 24 hrs by disk diffusion method
Method in brief: (§1)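 Disk diffusion per CLSI guidelines (fosfomycin per French CA-SFM guidelines). NCV isolates tested on plain Mueller-Hinton agar and incubated 24 h at 37°C. Isolates scored susceptible or resistant per agent.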

Staphylococcus aureus [2] = test: Antibacterial activity against normal-colony variant Staphylococcus aureus derived from cystic fibrosis patient assessed as resistant isolates at 37 degC after 24 hrs by disk diffusion method; method in brief: as §1
Staphylococcus aureus [3] = test: Antibacterial activity against thymidine-dependent small-colony variant Staphylococcus aureus derived from cystic fibrosis patient assessed as resistant isolates at 37 degC after 24 hrs by disk diffusion method
Method in brief: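 Disk diffusion per CLSI guidelines (fosfomycin per French CA-SFM guidelines). Thymidine-dependent SCVs cannot grow without thymidine, so they were tested on Mueller-Hinton agar with 5% defibrinated sheep blood and incubated 24 h at 37°C. Isolates scored susceptible or resistant per agent.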

Molecule | Activity (Staphylococcus aureus [1]) | Activity (Staphylococcus aureus [2]) | Activity (Staphylococcus aureus [3])
C[C@@H]1O[C@@H]1P(=O)(O)O | Active | Active | inactive
CC[C@H]1OC(=O)[C@H](C)[C@@H](O[C@H]2C[C@@](C)(OC)[C@@H](O)[C@H](C)O2)[C@H](C)[C@@H](O[C@@H]2O[C@H](C)C[C@H](N(C)C)[C@H]2O)[C@](C)(O)C[C@@H](C)C(=O)[C@H](C)[C@@H](O)[C@]1(C)O | Active | Active | inactive
CO[C@H]1/C=C/O[C@@]2(C)Oc3c(C)c(O)c4c(O)c(c(/C=N/N5CCN(C)CC5)c(O)c4c3C2=O)NC(=O)/C(C)=C\C=C\[C@H](C)[C@H](O)[C@@H](C)[C@@H](O)[C@@H](C)[C@H](OC(C)=O)[C@@H]1C | Active | Active | inactive
O=C(O)c1cn(C2CC2)c2cc(N3CCNCC3)c(F)cc2c1=O | Active | Active | inactive
GENTAMICIN | Active | Active | inactive
